Screens: PubChem BioAssay, several laboratories
Rows were chosen to be rich in hits. Some 2.6% of all compounds tested hit in one or more screens of this group.
Rad51 HR inh: Rad51 (human) homologous recombination inhibition; hRad51 DNA strand exchange, fluorescence dequenching; inhibition, % at 10 µM; hit rate 0.085% among 200,000; AID 1385;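 active = inhibition above 40% at the single screening dose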;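 note: 0% = DMSO control wells and 100% = blanks with heterologous ssDNA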
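Material: human Rad51–ssDNA filaments; Probe or stimulus: labelled 47-mer dsDNA for strand exchange; Doses: single 10 µM dose; Incubation: 37 °C 15-min filament assembly, 30-min compound preincubation, 15-min exchange; Technique: FRET fluorescence dequenching, excitation 485 nm, emission 520 nm; Measure: Fluorescence-based percent inhibition, control- and blank-normalised; Benchmarks: plate control and blank wells.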
Hsp70 activator: Hsp70 transcriptional activation, primary screen | HeLa Hsp70 promoter luciferase reporter, luminescence; scaled: vehicle 0, proteasome-inhibitor control 100% | activation, % at 10 µM | hit rate 0.04% among 200,000 | AID 1203;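 active = activation above the mean across all tested compounds plus 3 SD, cutoff set per campaign, cut at about 5.5% in these data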;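 note: 100% = MG132 at 30 µM as the positive control and 0% = DMSO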
MDM2 E3 inh: blocks human Mdm2 ubiquitin ligase activity. Q00987. signal enhancement, % at 5 µM. cell-based MDM2 ubiquitination luciferase reporter, 2 h; 0 = plate control, 100 = twice control, blank-subtracted. hit rate 0.11% among 210,000. AID 1230;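 active = signal enhancement of 30% or more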;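 note: luminescence tracks abundance of the self-degrading MDM2-luciferase fusion protein; higher signal means inhibition of MDM2 E3 ligase activity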
Target sequence (Q00987 whole entry, looked up, the tested form may be a part): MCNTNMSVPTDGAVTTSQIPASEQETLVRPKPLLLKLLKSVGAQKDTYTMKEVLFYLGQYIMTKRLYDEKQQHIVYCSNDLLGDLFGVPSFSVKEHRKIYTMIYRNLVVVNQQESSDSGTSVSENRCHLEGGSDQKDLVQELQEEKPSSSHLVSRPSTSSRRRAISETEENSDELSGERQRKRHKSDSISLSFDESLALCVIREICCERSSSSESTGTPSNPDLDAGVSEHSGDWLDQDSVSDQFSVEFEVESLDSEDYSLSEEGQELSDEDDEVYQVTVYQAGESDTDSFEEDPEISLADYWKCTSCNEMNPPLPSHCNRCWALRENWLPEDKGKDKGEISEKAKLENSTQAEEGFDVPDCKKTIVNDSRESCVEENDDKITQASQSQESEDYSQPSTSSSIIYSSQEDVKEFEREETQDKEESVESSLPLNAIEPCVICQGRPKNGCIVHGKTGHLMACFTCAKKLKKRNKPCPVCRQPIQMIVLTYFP
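system = mammalian cells stably expressing self-ubiquitinating, self-degrading MDM2 E3–luciferase fusion | quantity = 2000 cells per well seeded | incubation = 4 h cell settling then 2 h compound exposure, 37 °C | signal = SteadyLite luminescence, 15 min reagent step | benchmarks = plate control and blank wells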
HSV augment: increases HSV replication in cells. maximum fold increase. hit rate 0.005% among 220,000. HSV replication augmentation in cells, fold increase; in the data active = maximum fold increase above about 1.5; tested in PC3 cells
HSF1 inhib: HSF1 inhibition; NIH3T3-HGL HSE-luciferase, MG132-induced, luminescence 8 h; active compounds read low; AID 2098; hit rate 0.77% among 300,000; activity change, negative = inhibition, % at 7.5 µM (by protocol);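 active = more than half of replicate wells show activity change below -50%, luminescence cut by over half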;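 note: luciferase reports HSF-1 transcriptional activity via heat shock element; 0% = median of DMSO wells and -100% = zero luminescence signal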
HSF1 activator: increases HSF-1 driven luciferase reporter signal. NIH3T3-HGL HSF-1 luciferase reporter, MG132, 8 h; 100% = twice DMSO control signal. activation, % at 9 µM. hit rate 1.7% among 300,000;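 active = mean replicate activation of at least 50% with a set share of replicates each reaching 50%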;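 note: 0% = median of the neutral control wells and 100% = twice that signal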
An asterisk follows results filed as active; i = inactive; ? = inconclusive; nt = no result shown.

SMILES | Rad51 HR inh | Hsp70 activator | MDM2 E3 inh | HSV augment | HSF1 inhib | HSF1 activator
Cc1cccc(NC(=O)CC(C)S(=O)(=O)c2ccc3c(c2)NC(=O)CO3)c1C (stereo not drawn) | nt | nt | nt | nt | 55.6 | 105.5*
O=C(Cc1cccs1)Nc1nc2ccccc2s1 | -5.5 | -0.1 | -15.9 | i | 44.7 | 65.5*
O=C(/C=C/c1ccncc1)c1ccc2c(c1)OCCO2 | -1.7 | -0.4 | 2.0 | i | -1.3 | 4.1
O=C(N/N=C/c1ccc(Cl)c([N+](=O)[O-])c1)c1cc(-c2ccccc2)nc2ccccc12 | 19.5 | -0.3 | -3.0 | i | 60.2 | 128.2*
Cc1nnc(SCC(=O)NC(C)(C)C)n1NCc1c(F)cccc1Cl | nt | -0.1 | nt | i | -2.8 | -11.7
CCN(CC)CCOC(=O)c1ccc(N)cc1 | nt | nt | nt | nt | -78.3* | -80.5
c1ccc(Cn2nnnc2C(c2cccs2)N2CCc3ccccc3C2)cc1 (stereo not drawn) | 3.5 | -0.2 | -10.5 | i | 135.4 | 177.3*
O=C(CCl)N(c1ccc(Cl)cc1)c1c[nH]c2ccccc12 | -7.8 | -0.3 | -10.1 | i | -92.8* | -93.3
COc1ccc(CNn2c(-c3ccccc3F)nc3ccccc3c2=O)cc1OC | 9.0 | -0.1 | -13.7 | i | -2.0 | -4.9
CCOC(=O)COc1ccc(/C=C/[N+](=O)[O-])c(OCC(=O)OCC)c1 | -3.5 | -0.4 | -0.3 | i | 160.9 | 196.9*
COc1ccc(CNC(=O)C(c2ccc(C)o2)N(C(=O)c2csnn2)c2ccc(C(C)C)cc2)cc1 (stereo not drawn) | -8.9 | -0.1 | -14.6 | i | 42.8 | 70.6*
CC(C)c1cc2c(c(O)c1O)[C@@]13CCCC(C)(C)C1CC2OC3=O (stereo partly drawn) | nt | nt | nt | nt | 53.4 | 65.5*
Nc1cccc2c1C(=O)N(C(=O)/C=C/c1ccc(F)cc1)C2=O | -10.7 | 0.2 | -8.5 | i | 44.4 | 60.7*
O=C(CCn1c(=O)sc2ccccc21)NC1CCCCC1 | nt | nt | nt | nt | 7.0 | 1.5
Nc1nc(CSc2nnnn2-c2ccccc2)nc(N2CCCc3ccccc32)n1 | 1.7 | 0.0 | -5.3 | i | nt | nt
O=C(NC1CCCC1)C(c1ccncc1)N(C(=O)c1csnn1)c1ccc(F)cc1 (stereo not drawn) | nt | nt | nt | nt | 5.6 | -10.3
CNC(=O)c1ccc(S(=O)(=O)c2ccc(Cl)cc2)c(NC(C)=O)c1 | nt | nt | nt | nt | -9.7 | -28.1
C=CCN(C(=O)c1ccc2snnc2c1)c1ccccc1 | nt | nt | nt | nt | -3.8 | -8.5
CCCCNc1c([N+](=O)[O-])cc(C(=O)O)cc1[N+](=O)[O-] | nt | -0.3 | nt | i | 3.2 | 8.9
Cc1cccc(-c2cc(C(=O)Nc3cccnc3)c3ccccc3n2)c1 | nt | nt | nt | nt | 2.3 | -6.1
COCC(C)NC(=O)COCc1cc(-c2ccc3c(c2)OCO3)on1 (stereo not drawn) | nt | nt | nt | nt | -2.1 | -9.1
Cc1ccc(-c2nc3ccccc3[nH]2)s1 | -1.9 | -0.3 | -41.1 | i | 30.6 | 51.0*
O=C(O)CSc1nc(-c2ccccc2)nc2c1oc1ccccc12 | 11.0 | 0.0 | -27.9 | i | -68.4* | -74.4
CCOC(=O)c1c(NC(=S)Nc2ccccc2)sc2c1CCN(CC)C2 | -47.3 | -0.6 | 50.7* | ? | -2.8 | -5.3
Cc1nc(Nc2ccccc2)sc1C | 4.2 | 0.0 | 2.1 | i | -51.7* | -58.8
SMILES | Rad51 HR inh | Hsp70 activator | MDM2 E3 inh | HSV augment | HSF1 inhib | HSF1 activator
O=c1c2cc(Cl)ccc2[nH]c(=S)n1Cc1cccs1 | 5.1 | -0.3 | -1.4 | i | -3.0 | 6.8
COc1cccc(NC(=O)C(OC(=O)/C=C/c2ccc3c(c2)OCO3)c2ccccc2)c1 (stereo not drawn) | -4.3 | -0.2 | -2.7 | i | 17.1 | 54.2*
CCOC(=S)SCC(=O)Nc1nccs1 | -25.1 | 0.2 | -2.3 | i | 84.4 | 114.8*
CCSC1(SCC)N=C(N)C2(C#N)C(c3ccc(F)cc3)C12C#N (stereo not drawn) | -0.5 | 0.1 | 22.4 | i | 74.1 | 82.5*
CCOc1ccc(CCNC(=O)CN2C(=O)NC3(CCCC3)C2=O)cc1OCC | nt | nt | nt | nt | -1.4 | 4.4
CC(C)NC(=O)N(O)C1N(Cc2ccc3c(c2)OCO3)C(=S)SC1(C)C (stereo not drawn) | -3.3 | -0.1 | -13.5 | i | -57.7* | -67.2
Cc1ccc(-n2c(C)cc(/C=C3\SC(=O)NC3=O)c2C)cc1 | nt | nt | nt | nt | 38.5 | 61.0*
Cc1c(Cl)c(C(=O)NC2CCCC2)nn1C | 2.3 | -0.6 | -16.3 | i | 16.9 | 60.7*
Cc1ccccc1OCC(=O)Nc1ccc2c(c1)C(=O)N(CCC(=O)O)C2=O | nt | nt | nt | nt | -50.7* | -64.3
Cn1cc([N+](=O)[O-])c(C(=O)Nc2ccc3nc(-c4ccccc4)[nH]c3c2)n1 | -4.3 | -0.3 | -22.2 | i | -8.0 | 2.7
CCOC(=O)/C=C/C(=O)OCC(=O)Nc1ccc(OC)c(Cl)c1 | -18.5 | -0.5 | -7.4 | i | 15.6 | 48.1
O=[N+]([O-])c1ccccc1S(=O)(=O)Nc1ccn(Cc2c(F)cccc2Cl)n1 | nt | nt | nt | nt | 3.2 | -9.2
COc1ccc(N/C(C)=C/C(=O)c2ccccc2)cc1 | -0.6 | -0.3 | -8.0 | i | 0.7 | 5.1
COCCCNc1nc2nonc2nc1N1CCN(Cc2cccc(C)c2)CC1 | nt | 0.3 | -21.2 | i | 20.9 | 63.1*
CSCC[C@H](NC(=O)c1ccc(Cl)c(S(=O)(=O)N2CCCC2)c1)c1nc2ccccc2[nH]1 | 5.0 | -0.5 | 13.8 | i | 1.9 | 13.3
O=C(Nc1ccc(F)cc1)C1C(c2ccccc2)C1(Cl)Cl (stereo not drawn) | -4.2 | -0.1 | -3.9 | i | -1.1 | 9.3
CC(=O)OCC1CCCC2=C(C)C(=O)CCC21COC(C)=O (stereo not drawn) | nt | 1.2 | -4.7 | i | -3.5 | 7.1
CC(C)NC(=O)Cc1ccc(Br)cc1 | -4.8 | 0.2 | -12.1 | i | -5.2 | 17.3
CC(CSc1nc2ccccc2s1)Cn1c(N2CCCC2)nc2c1c(=O)[nH]c(=O)n2C (stereo not drawn) | -2.0 | -0.2 | -9.9 | i | 22.2 | 56.5*
Cc1nc2cc(NC(=O)c3ccc(Br)s3)ccc2s1 | nt | nt | nt | nt | 33.9 | 55.7*
O=C(NC(=S)N1CCN(C/C=C/c2ccccc2)CC1)c1ccc(Cl)nc1 | 9.1 | nt | -9.4 | i | 38.0 | 68.8*
CSc1ccccc1NC(=O)C(=O)c1c[nH]c2ccccc12 | nt | -0.2 | -0.1 | i | 27.0 | 61.5*
CC(C)(C)NC(=O)C(c1ccc(F)cc1)N(Cc1ccco1)C(=O)c1csnn1 (stereo not drawn) | 1.1 | 0.5 | -19.6 | i | 12.4 | 35.0
Cc1ccc2c(c1)/C(=C/c1ccccc1F)C(=O)N2 | nt | nt | nt | nt | 12.4 | 5.0
O=C(Cc1ccccc1)Nc1cc([N+](=O)[O-])ccc1N1CCOCC1 | 3.0 | -0.2 | -16.8 | i | 7.7 | -3.3
CCOc1ccc(/C=C/[N+](=O)[O-])c2ccccc12 | 1.4 | 0.9 | 24.0 | i | 46.5 | 75.6*
